Assays:
Format in all cases: functional
[1] = system: Hs-578T; assay: Growth inhibition of human Hs 578T cells at 10 uM after 48 hrs by SRB assay relative to control; conditions: read-out: GI
How it was run: (§1)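 Screened at the National Cancer Institute by the standard NCI protocol using the sulforhodamine B assay, which measures cellular protein. Single dose of 10 µM. Result is percent growth inhibition; values above 100% mean cell number fell below the initial population. Values are the average of duplicates.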

[2] = system: MDA-MB-435; assay: Growth inhibition of human MDA-MB-435 cells at 10 uM after 48 hrs by SRB assay relative to control; conditions: MDA-MB-435, 48 h, read-out: GI; how it was run: as §1
[3] = system: OVCAR-4; assay: Growth inhibition of human OVCAR4 cells at 10 uM after 48 hrs by SRB assay relative to control; conditions: OVCAR-4, 48 h, read-out: GI; how it was run: as §1
[4] = system: PC-3; assay: Growth inhibition of human PC3 cells at 10 uM after 48 hrs by SRB assay relative to control; conditions: PC-3, 48 h, read-out: GI; how it was run: as §1
[5] = system: OVCAR-3; assay: Growth inhibition of human OVCAR3 cells at 10 uM after 48 hrs by SRB assay relative to control; conditions: OVCAR-3, 48 h, read-out: GI; how it was run: as §1
[6] = system: UO-31; assay: Growth inhibition of human UO31 cells at 10 uM after 48 hrs by SRB assay relative to control; conditions: UO-31, 48 h, read-out: GI
How it was run: (§2)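 NCI screen against its human cancer cell line panel by the standard NCI protocol, SRB protein stain. Single dose of 10 μM. Percent growth inhibition versus control; values above 100% mean the cell population fell below the starting number. Each value is the mean of duplicates.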

[7] = system: SNB-75; assay: Growth inhibition of human SNB75 cells at 10 uM after 48 hrs by SRB assay relative to control; conditions: SNB-75, 48 h, read-out: GI; how it was run: as §2
[8] = system: HCC 2998; assay: Growth inhibition of human HCC2998 cells at 10 uM after 48 hrs by SRB assay relative to control; conditions: HCC 2998, 48 h, read-out: GI; how it was run: as §1
[9] = system: U-251; assay: Growth inhibition of human U251 cells at 10 uM after 48 hrs by SRB assay relative to control; conditions: U-251, 48 h, read-out: GI; how it was run: as §2
[10] = system: MOLT-4; assay: Growth inhibition of human MOLT4 cells at 10 uM after 48 hrs by SRB assay relative to control; conditions: MOLT-4, 48 h, read-out: GI; how it was run: as §1
[11] = system: UACC-62; assay: Growth inhibition of human UACC62 cells at 10 uM after 48 hrs by SRB assay relative to control; conditions: UACC-62, 48 h, read-out: GI; how it was run: as §2
[12] = system: HT-29; assay: Growth inhibition of human HT-29 cells at 10 uM after 48 hrs by SRB assay relative to control; conditions: HT-29, 48 h, read-out: GI; how it was run: as §1
[13] = system: HL-60(TB); assay: Growth inhibition of human HL-60(TB) cells at 10 uM after 48 hrs by SRB assay relative to control; conditions: HL-60, 48 h, read-out: GI
How it was run: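 Run at NCI under its standard single-dose protocol against a leukemia cell panel. Cells were exposed to 10 µM; growth was read by sulforhodamine B staining of cellular protein and expressed as % growth inhibition versus untreated control. Values above 100% mean the cell population fell below the starting count (cytocidal). Each value is the average of duplicates.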

[14] = system: HOP-92; assay: Growth inhibition of human HOP92 cells at 10 uM after 48 hrs by SRB assay relative to control; conditions: HOP-92, 48 h, read-out: GI; how it was run: as §1
[15] = system: NCI-H522; assay: Growth inhibition of human NCI-H522 cells at 10 uM after 48 hrs by SRB assay relative to control; conditions: NCI-H522, 48 h, read-out: GI; how it was run: as §1
[16] = system: K562; assay: Growth inhibition of human K562 cells at 10 uM after 48 hrs by SRB assay relative to control; conditions: K562, 48 h, read-out: GI; how it was run: as §1
[17] = system: SN12C; assay: Growth inhibition of human SN12C cells at 10 uM after 48 hrs by SRB assay relative to control; conditions: read-out: GI; how it was run: as §1
[18] = system: SNB-19; assay: Growth inhibition of human SNB19 cells at 10 uM after 48 hrs by SRB assay relative to control; conditions: SNB-19, 48 h, read-out: GI; how it was run: as §2
[19] = system: NCI/ADR-RES; assay: Growth inhibition of human NCI/ADR-RES cells at 10 uM after 48 hrs by SRB assay relative to control; conditions: read-out: GI; how it was run: as §1
[20] = system: TK-10; assay: Growth inhibition of human TK10 cells at 10 uM after 48 hrs by SRB assay relative to control; conditions: TK-10, 48 h, read-out: GI; how it was run: as §2
[21] = system: SW-620; assay: Growth inhibition of human SW620 cells at 10 uM after 48 hrs by SRB assay relative to control; conditions: SW-620, 48 h, read-out: GI; how it was run: as §2
[22] = system: SK-MEL-2; assay: Growth inhibition of human SK-MEL-2 cells at 10 uM after 48 hrs by SRB assay relative to control; conditions: SK-MEL-2, 48 h, read-out: GI; how it was run: as §1
[23] = system: HCT-116; assay: Growth inhibition of human HCT116 cells at 10 uM after 48 hrs by SRB assay relative to control; conditions: HCT-116, 48 h, read-out: GI; how it was run: as §1
[24] = system: A549; assay: Growth inhibition of human A549 cells at 10 uM after 48 hrs by SRB assay relative to control; conditions: A549, 48 h, read-out: GI; how it was run: as §1
[25] = system: SF-539; assay: Growth inhibition of human SF539 cells at 10 uM after 48 hrs by SRB assay relative to control; conditions: SF-539, 48 h, read-out: GI; how it was run: as §1
[26] = system: HOP-62; assay: Growth inhibition of human HOP62 cells at 10 uM after 48 hrs by SRB assay relative to control; conditions: HOP-62, 48 h, read-out: GI; how it was run: as §1
[27] = system: SR; assay: Growth inhibition of human SR cells at 10 uM after 48 hrs by SRB assay relative to control; conditions: read-out: GI; how it was run: as §2
[28] = system: BT-549; assay: Growth inhibition of human BT549 cells at 10 uM after 48 hrs by SRB assay relative to control; conditions: BT-549, 48 h, read-out: GI; how it was run: as §1
[29] = system: SK-MEL-5; assay: Growth inhibition of human SK-MEL-5 cells at 10 uM after 48 hrs by SRB assay relative to control; conditions: SK-MEL-5, 48 h, read-out: GI; how it was run: as §1
[30] = system: COLO 205; assay: Growth inhibition of human COLO205 cells at 10 uM after 48 hrs by SRB assay relative to control; conditions: COLO 205, 48 h, read-out: GI; how it was run: as §1
[31] = system: MDA-MB-468; assay: Growth inhibition of human MDA-MB-468 cells at 10 uM after 48 hrs by SRB assay relative to control; conditions: MDA-MB-468, 48 h, read-out: GI; how it was run: as §1
[32] = system: 786-0; assay: Growth inhibition of human 786-0 cells at 10 uM after 48 hrs by SRB assay relative to control; conditions: 786-0, 48 h, read-out: GI; how it was run: as §1
[33] = system: Malme-3M; assay: Growth inhibition of human MALME-3M cells at 10 uM after 48 hrs by SRB assay relative to control; conditions: read-out: GI; how it was run: as §1

Row | Structure (SMILES) | inhibition of growth at 10 µM [1] | inhibition of growth at 10 µM [2] | inhibition of growth at 10 µM [3] | inhibition of growth at 10 µM [4] | inhibition of growth at 10 µM [5] | inhibition of growth at 10 µM [6] | inhibition of growth at 10 µM [7] | inhibition of growth at 10 µM [8] | inhibition of growth at 10 µM [9] | inhibition of growth at 10 µM [10] | inhibition of growth at 10 µM [11] | inhibition of growth at 10 µM [12] | inhibition of growth at 10 µM [13] | inhibition of growth at 10 µM [14] | inhibition of growth at 10 µM [15] | inhibition of growth at 10 µM [16] | inhibition of growth at 10 µM [17] | inhibition of growth at 10 µM [18] | inhibition of growth at 10 µM [19] | inhibition of growth at 10 µM [20] | further results
1 | COc1ccccc1NC(=O)c1cccc(-c2cc(=O)c3c(OC)c(OC)c(OC)cc3o2)c1 | 60% | 22.4% | 19.4% | 43.6% | 47.5% | 69.6% | 30.1% | 13.6% | 11% | 38.7% | 46.5% | 38.6% | 10.1% | 62.5% | 56.5% | 51.2% | 34.6% | 17.5% | 46.7% | 10.4% | inhibition of growth at 10 µM [21]: 12.2%; inhibition of growth at 10 µM [22]: 14.4%; inhibition of growth at 10 µM [23]: 31.9%; inhibition of growth at 10 µM [24]: 31.1%; inhibition of growth at 10 µM [25]: 30.5%; inhibition of growth at 10 µM [26]: 30.6%; inhibition of growth at 10 µM [27]: 32.4%; inhibition of growth at 10 µM [28]: 44.9%; inhibition of growth at 10 µM [29]: 58.4%; inhibition of growth at 10 µM [30]: 14.8%; inhibition of growth at 10 µM [31]: 24.3%; inhibition of growth at 10 µM [32]: 39.2%; inhibition of growth at 10 µM [33]: 22.9%
2 | COc1cc2oc(-c3cccc(C(=O)Nc4ccc5c(c4)OCO5)c3)cc(=O)c2c(OC)c1OC | 14% | 4.94% | 3.72% | 26.5% | 12.7% | 41% | -1.27% | 2.03% | 9.36% | 35.2% | 19.1% | 17.2% | 30.3% | 21.9% | 26.9% | 25.8% | 30.8% | 5.13% | 35.1% | 16.1% | inhibition of growth at 10 µM [21]: -4.89%; inhibition of growth at 10 µM [22]: -2.38%; inhibition of growth at 10 µM [23]: 27.3%; inhibition of growth at 10 µM [24]: 25.5%; inhibition of growth at 10 µM [25]: 14.7%; inhibition of growth at 10 µM [26]: 26.6%; inhibition of growth at 10 µM [27]: 52.4%; inhibition of growth at 10 µM [28]: 42.4%; inhibition of growth at 10 µM [29]: 47.2%; inhibition of growth at 10 µM [30]: 24.4%; inhibition of growth at 10 µM [31]: 1.72%; inhibition of growth at 10 µM [32]: 7.44%; inhibition of growth at 10 µM [33]: 1.22%
3 | COc1ccc(C(=O)Nc2cccc(-c3cc(=O)c4c(OC)c(OC)c(OC)cc4o3)c2)cc1 | 57.1% | 30.4% | 38% | 68.1% | 33.2% | 73.5% | 32.4% | 29.7% | 27.7% | 76.7% | 44.6% | 53.3% | 55.2% | 93.3% | 55.5% | 79.4% | 50% | 35.4% | 39.8% | 23.3% | inhibition of growth at 10 µM [21]: 12%; inhibition of growth at 10 µM [22]: 38.7%; inhibition of growth at 10 µM [23]: 52.2%; inhibition of growth at 10 µM [24]: 35.3%; inhibition of growth at 10 µM [25]: 33.7%; inhibition of growth at 10 µM [26]: 27.5%; inhibition of growth at 10 µM [27]: 71.4%; inhibition of growth at 10 µM [28]: 48.6%; inhibition of growth at 10 µM [29]: 49.8%; inhibition of growth at 10 µM [30]: 26.9%; inhibition of growth at 10 µM [31]: 24.8%; inhibition of growth at 10 µM [32]: 45%; inhibition of growth at 10 µM [33]: 46.6%
